# High-throughput results: PubChem, SRMLSC
# bCat KO growth = primary screen for growth suppressors in beta-catenin knockout HCT116 cells (colon tumor, human); HCT116 beta-catenin knockout viability, CellTiter-Glo, 60 h; hits give low values; viability, % at 10 µM; 140,000 tested, 1.5% active; AID 818, 2007;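 active means viability at or under a set limit, the compound median less 4 SD, cut at about 6% in these data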
# Fibroblast inh = antiproliferative effect on LL 47 fibroblasts – human, LL 47 cells, CellTiter-Glo luminescence, primary screen. LL 47 human lung fibroblast viability, ATP luminescence; hits give low values. viability, % at 10 µM. 85,000 tested, 1.1% active. AID 719, 2007;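 active means viability at or below 50% in the single dose screen; inactive means viability above 50%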;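 further: compound exposure lasted 72 h before the ATP readout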
#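 Benchmarks: Cell-only wells, no compound | Test system: LL 47 human lung fibroblasts, passage 12 or lower | Input: 1,150 cells/well | Measured by: CellTiter-Glo luminescence measuring cellular ATP | Medium: IMEM, 15% FBS supplement | Schedule: Overnight attachment after seeding, then 72 h compound exposure at 37 °C | Doses: Compound addition at 0.1% DMSO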
# H69AR growth 86K = proliferation blockers of H69AR lung cancer cells, primary screen, cell-based, human, 86K library | H69AR lung tumor viability, ATP luminescence, 72 h; hits give low values | viability, % at 10 µM | 85,000 tested, 6% active | AID 598, 2007;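 active means viability at or below 40%; inactive means viability above 40%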;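 further: multidrug resistant small cell line overexpressing MRP-1 efflux transporter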
# HUVEC prolif 384 = inhibitors of HUVEC proliferation, primary screen, cell-based, 384-well. 86,000 tested, 1.1% active. viability, % at 10 µM (by protocol). CellTiter-Glo luminescence, 72 h; hits give low values;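 active means viability at or below 30%; inactive means viability above 30%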
# HCT116 PTEN-null = growth suppression of PTEN-null HCT116, primary screen, cell-based, CellTiter-Glo | 140,000 tested, 1.2% active | viability, % at 10 µM | HCT116 PTEN-null viability, 60 h; hits give low values | AID 827, 2007;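 active means viability at or below a set limit, 4 SD under the median of all tested compounds, cut at about 3.7% in these data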;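 further: PTEN knockout HCT116 line with beta catenin targeted HCT116 as companion control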
# Hits are given with their value; - = inactive; . = no result shown. The entries come from a sample that favours hits as a whole.
SMILES,bCat KO growth,Fibroblast inh,H69AR growth 86K,HUVEC prolif 384,HCT116 PTEN-null
O=C(COC(=O)c1ccccc1Oc1ccccc1)NCc1ccco1,-,-,-,-,-
CCOCCCNC(=O)C1CCN(S(=O)(=O)c2c(C)noc2/C=C\c2ccc(OC)cc2)CC1,.,-,37,-,.
Cc1cc(C)n(-c2nnc(C)n2/N=C/c2ccccc2F)n1,-,-,-,-,-
CCCCCOc1ccc(C(=O)NCC(=O)NCC(=O)OCC)cc1,-,-,25,-,-
Cc1cc(NCCCN2CCOCC2)n2nc(C)c(-c3ccccc3)c2n1,-,-,22.2,-,-
CCOC(=O)N1CCN(C(=O)c2ccccc2CCc2ccccc2)CC1,-,-,-,-,-
CCOc1ccc(S(=O)(=O)N2c3ccccc3CC2C)cc1 (stereo not drawn),-,-,24.7,-,-
CCOC(=O)C1CCCN(C(=O)c2cn(C)c3ccc(S(=O)(=O)N(C)C)cc3c2=O)C1 (stereo not drawn),-,-,-,-,-
Oc1ccccc1N=Cc1ccc[nH]1,-,-,34.9,-,-
COc1ccc2c(c1)C1CC(C)(NC(=O)C1C(=O)c1ccccc1)O2 (stereo not drawn),-,-,-,-,-
COC(=O)COc1ccc(S(=O)(=O)NCCC2=CCCCC2)cc1Cl,-,-,-,10,-
Cc1ccc(-c2c(C#N)c(N)nc3c2CCCCC3)cc1,-,-,-,-,-
Fc1cc(Br)ccc1Nc1nc2ccccc2n2nnnc12,-,-,24.9,-,-
COc1ccc(NC(=O)Cn2cnc3c(cnn3-c3ccc(C)c(C)c3)c2=O)c(OC)c1,-,-,8.3,-,-
O=C(NCc1ccco1)c1cc2n(n1)C(C(F)(F)F)CC(c1ccc(Cl)c(Cl)c1)N2 (stereo not drawn),-,-,31,-,-
N#CC1=C2SCN(Cc3ccco3)CN2C(=O)CC1c1ccccc1F (stereo not drawn),-,-,40,-,-
CCCOc1ccc([C@@H]2C3CN(C(=O)OCC)CC=C3C(C#N)=C(N)C2(C#N)C#N)cc1OC (stereo partly drawn),-,-,-,-,-
c1cc2c(cc1C1=Nn3c(nnc3C3CCCCC3)SC1)OCO2,-,-,29,-,-
CCOC(=O)CNC(=O)CNC(=O)c1ccc(OCC(C)C)cc1,-,-,-,-,-
Cc1cc(NC(=O)Cc2ccccc2)nc2c1c(=O)oc1ccccc12,-,.,.,.,-
COc1cccc(CN(C)CC(=O)NNC(=O)c2ccc(Cl)cc2)c1,-,.,.,.,-
COc1cc(CNC2CCCC2)cc(Cl)c1OCc1ccccc1Cl,1.2,.,.,.,1.6
C/C(=N\NC(=O)c1ccc(C)cc1C)c1ccc2c(c1)Nc1ccccc1S2,-,.,.,.,-
COc1ccccc1NC(=O)CSc1nc2ccccc2c(=O)n1CCNC(C)=O,-,-,-,-,-
CCOC(=O)N1CCN(C(=O)c2ccc3c(c2)sc2nc(-c4ccc(OC)cc4)cn23)CC1,-,.,.,.,-
SMILES,bCat KO growth,Fibroblast inh,H69AR growth 86K,HUVEC prolif 384,HCT116 PTEN-null
Nc1c(C(=O)Nc2ccc(S(=O)(=O)N3CCCC3)cc2)sc2nc3cc4c(cc3cc12)CCC4,5.8,.,.,.,1.5
O=c1c(Cl)c(Cl)cnn1-c1ccccc1,0.9,.,.,.,0.9
CCc1ccc(/C=C2\Oc3cc(OS(C)(=O)=O)ccc3C2=O)cc1,-,.,.,.,-
CC(C)Cc1ccc(C(C)C(=O)OCC(=O)c2c[nH]c3ccccc23)cc1 (stereo not drawn),-,-,39,-,-
CCCCCCn1c2c(c(=N)c3c1CCC3)CCC2,5.2,-,26,-,-
Cc1cc(C(F)F)nn1CC(=O)N1CCSCC1,-,-,-,-,-
COC(=O)[C@@H]1CC[C@H](C)[C@@H](c2ccc(C)cc2)N1C(=O)c1ccc(/C=N/O[C@@H](C)CN2CCCCc3nc(C)c(C)cc32)cc1,5.9,.,.,.,-
COc1cc(OC)cc(-c2nnc(SCc3cccc(C(=O)O)c3)o2)c1,-,-,-,-,-
O=C(Nc1ccc(Cl)cc1)NC1CCCc2ccccc21 (stereo not drawn),-,.,.,.,-
Clc1ccc(Cl)c(-c2ccc(/C=N/c3ncn[nH]3)o2)c1,-,-,-,-,-
c1ccc2sc(N3CCOCC3)nc2c1,-,-,-,-,.
CCN(CC)S(=O)(=O)c1ccc(-c2nnc(SCC(=O)N3CCc4ccccc43)o2)cc1,.,35.4,4.4,-,.
CCOC(=O)/C(C#N)=C\C1=C(N2CCCC2)CC(C)(CC)OC1 (stereo not drawn),-,-,36,-,-
Cc1nn2c(N3CCN(C(=O)c4ccco4)CC3)cc(C(C)(C)C)nc2c1-c1ccccc1,3.8,-,-,-,-
CCOc1cc(/C=C\c2[nH]c(=O)[nH]c(=O)c2[N+](=O)[O-])ccc1OC(C)CC (stereo not drawn),-,-,-,15,-
Cc1c(CC(C)C)nc(N)c(C#N)c1-c1ccccc1,-,-,24.2,-,-
Nc1nnc(SCc2ccc(Cl)cc2)s1,0.8,-,-,-,0.8
C/C(=C\C(=O)c1ccc(C)cc1)Nc1cccc(O)c1,-,-,-,-,-
Cc1ccc(C(=O)NCc2ccco2)cc1Br,-,-,-,-,-
Nc1nc(NCC2CCCO2)nc(Nc2ccccc2)c1[N+](=O)[O-] (stereo not drawn),-,.,.,.,-
CC(NC(=O)c1ccc(F)cc1)c1nc2ccccc2n1Cc1ccccc1F (stereo not drawn),-,-,38,-,-
CCCc1cc2c(=O)c(-c3ccc4c(c3)OCCO4)coc2cc1OC(=O)c1ccco1,-,-,40,-,-
c1ccc(-c2cc3c(nn2)CCc2nonc2-3)cc1,-,-,-,-,-
COc1ccccc1/C=c1\sc2nc(-c3ccco3)nn2c1=O,-,-,36,-,-
COC(=O)C1(C(F)(F)F)N=C2Sc3ccccc3N2C(N2CCOCC2)=N1 (stereo not drawn),4.7,-,-,-,-
SMILES,bCat KO growth,Fibroblast inh,H69AR growth 86K,HUVEC prolif 384,HCT116 PTEN-null
CC(=O)OCCNc1cc(N2CCN(C)CC2)c2noc3c2c1C(=O)c1ccccc1-3,-,.,.,.,-
c1ccc(CCc2ccccc2-c2nc(-c3cccnc3)no2)cc1,-,-,-,-,-
COc1ccc(/C=C2\N=C(c3c(-c4ccccc4)noc3C)OC2=O)cc1OC,-,.,.,.,-
CCSc1nc2ccccc2n1C(=O)/C=C/c1ccc(OC)c(OC)c1,5.4,.,.,.,-
C=CCOC(=O)C1=C(C)NC(SCC(=O)N(CC)CC)=C(C#N)C1c1ccco1 (stereo not drawn),-,-,35.4,-,-
CC(C)NC(=O)c1ccc(N2CCOCC2)nc1,-,-,-,-,-
